Results published in ChEMBL document CHEMBL3580630, “Design and Synthesis of a Screening Library Using the Natural Product Scaffold 3-Chloro-4-hydroxyphenylacetic Acid” (2015).
Active and inactive are the calls of the source. The rule behind the calls is not given here.

Experiments:
[1] = tested on: Trypanosoma brucei brucei; experiment: Antiparasitic activity against bloodstream form of Trypanosoma brucei brucei 427 assessed as inhibition of parasite replication at 10 uM after 72 hrs by resazurin assay relative to control; assay type: functional; settings: Trypanosoma brucei, 427, 72 h
Plasmodium falciparum = experiment: Antiparasitic activity against asexual intraerythrocytic stage of Plasmodium falciparum 3D7 assessed as inhibition of parasite replication at 10 uM after 72 hrs by DAPI staining-based microscopic analysis relative to control; assay type: functional; settings: 3D7, 72 h
LNCaP [2] = experiment: Cytotoxicity against human LNCAP cells assessed as inhibition of cell proliferation at 10 uM after 72 hrs by Alamar blue assay relative to control; assay type: functional
LNCaP [3] = experiment: Antilipogenic activity in human LNCAP cells assessed as reduction of cellular phospholipid level at 10 uM after 48 hrs by nile red staining-based fluorescence microscopic analysis relative to control; assay type: functional, cell-based
In short: (§1)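 Cells were grown 72 h in phenol-red-free RPMI-1640 with 5% CSS, then exposed 48 h to 10 µM compound in 0.3% DMSO. Controls were DMSO alone (negative) and TOFA (positive). Cells were fixed in 4% paraformaldehyde for 20 min on ice, then stained 20 min at room temperature in the dark with 1.0 µg/mL DAPI and 0.25 µg/mL Nile Red in PBS. Imaging was at 10×. Neutral lipids were read in the Cy3 channel and phospholipids in Cy5, as mean fluorescence intensity per cell (~1500 cells/treatment). Statistics used one-way ANOVA with Dunnett's test.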

LNCaP [4] = experiment: Antilipogenic activity in human LNCAP cells assessed as reduction of cellular neutral lipid level at 10 uM after 48 hrs by nile red staining-based fluorescence microscopic analysis relative to control; assay type: functional, cell-based; in short: as §1
PC-3 [5] = experiment: Antilipogenic activity in human PC3 cells assessed as reduction of cellular phospholipid level at 10 uM after 48 hrs by nile red staining-based fluorescence microscopic analysis relative to control; assay type: functional, cell-based; in short: as §1
PC-3 [6] = experiment: Antilipogenic activity in human PC3 cells assessed as reduction of cellular neutral lipid level at 10 uM after 48 hrs by nile red staining-based fluorescence microscopic analysis relative to control; assay type: functional, cell-based; in short: as §1

| SMILES | inhibition at 10 µM [1] [%] | inhibition at 10 µM (Plasmodium falciparum) [%] | inhibition at 10 µM (LNCaP [2]) [%] | Activity (LNCaP [3]) | Activity (LNCaP [4]) | Activity (PC-3 [5]) | Activity (PC-3 [6]) |
| --- | --- | --- | --- | --- | --- | --- | --- |
| O=C(Cc1ccc(O)c(Cl)c1)NCCc1ccc(Br)cc1 | > 50 | > 50 | > 50 |  |  |  |  |
| COC(=O)Cc1ccc(O)c(Cl)c1 | > 50 | > 50 | > 50 |  |  |  |  |
| O=C(Cc1ccc(O)c(Cl)c1)NCCN1CCNCC1 | > 50 | > 50 | > 50 |  |  |  |  |
| CC(C)CCNC(=O)Cc1ccc(O)c(Cl)c1 | > 50 | > 50 | > 50 |  |  |  |  |
| O=C(Cc1ccc(O)c(Cl)c1)NCc1cccc(F)c1 | > 50 | > 50 | > 50 | Active | Active | Active | Active |
| O=C(Cc1ccc(O)c(Cl)c1)NCc1ccc(F)cc1 | > 50 | > 50 | > 50 | Active | Active | Active | Active |
| CCN(CC)CCCNC(=O)Cc1ccc(O)c(Cl)c1 | > 50 | > 50 | > 50 |  |  |  |  |
| O=C(Cc1ccc(O)c(Cl)c1)NCc1ccccc1F | > 50 | > 50 | > 50 | Active | Active | Active | Active |
| O=C(Cc1ccc(O)c(Cl)c1)NCCc1ccccc1F | > 50 | > 50 | > 50 |  |  |  |  |
| O=C(Cc1ccc(O)c(Cl)c1)NCCc1ccccn1 | > 50 | > 50 | > 50 |  |  |  |  |
| CCN(CC)CCNC(=O)Cc1ccc(O)c(Cl)c1 | > 50 | > 50 | > 50 |  |  |  |  |
| O=C(Cc1ccc(O)c(Cl)c1)NCCN1CCOCC1 | > 50 | > 50 | > 50 |  |  |  |  |
| O=C(Cc1ccc(O)c(Cl)c1)NCc1ccccc1 | > 50 | > 50 | > 50 |  |  |  |  |
| O=C(Cc1ccc(O)c(Cl)c1)NCCc1ccccc1 | > 50 | > 50 | > 50 |  |  |  |  |
| O=C(Cc1ccc(O)c(Cl)c1)NCCc1cccc(F)c1 | > 50 | > 50 | > 50 |  |  |  |  |
| O=C(Cc1ccc(O)c(Cl)c1)NCCc1ccc(Cl)cc1 | > 50 | > 50 | > 50 |  |  |  |  |
| CCCCCCCCCCCCCCOc1ccc(C(=O)O)o1 |  |  |  | inactive | Active | inactive | Active |
| CN(C)CCCNC(=O)Cc1ccc(O)c(Cl)c1 | > 50 | > 50 | > 50 |  |  |  |  |
| O=C(Cc1ccc(O)c(Cl)c1)NCCc1ccc(F)cc1 | > 50 | > 50 | > 50 |  |  |  |  |
| O=C(O)Cc1ccc(O)c(Cl)c1 | > 50 | > 50 | > 50 |  |  |  |  |
| O=C(Cc1ccc(O)c(Cl)c1)NCc1ccc(Cl)cc1 | > 50 | > 50 | > 50 |  |  |  |  |
| O=C(Cc1ccc(O)c(Cl)c1)NCc1ccc(Br)cc1 | > 50 | > 50 | > 50 |  |  |  |  |
| CN(C)CCNC(=O)Cc1ccc(O)c(Cl)c1 | > 50 | > 50 | > 50 |  |  |  |  |
